The record followed here is ChEMBL document CHEMBL1138329, “Pharmacokinetic/pharmacodynamic model-guided identification of hypoxia-selective 1,2,4-benzotriazine 1,4-dioxides with antitumor activity: the role of extravascular transport” (J Med Chem, 2007).

Usually pIC50 stands for the IC50 on a negative log10 scale, so that one unit is a factor of ten. Higher therefore signals a low IC50. As usually defined, the AUC is the area under the concentration-time curve, a measure of exposure. A high value points to more exposure. As usually defined, the solubility is how much of the substance goes into solution per volume. By half-life is commonly meant the time in which the quantity being followed falls by half. Higher therefore signals slow decline. A word on the Cmax: it is the peak of the concentration-time curve.

The subject of data set [1] is SiHa. The data set is described as follows: Ratio of IC50 for SiHa cells under oxic conditions to hypoxic conditions after 4 hrs. The format is functional, Homo sapiens.
The subject of data set [2] is HT-29. The data set is described as follows: Effect on human HT29 cells under hypoxic conditions assessed as drug level causing 10% clonogenic survival. The format is functional. An outline of the steps:
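HT29 suspensions (1 or 2 × 10^6 cells/mL) in serum-free medium were stirred under 5% CO2/95% N2 for 90 min. Drug was added from deoxygenated DMSO stock at a level giving about 10% survival at 1 h, and samples were taken up to 3 h. Clonogenic survival (14 days, methylene blue) was fitted with the HPLC concentration–time data, and the 10% survival exposure was interpolated.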

Data set [3] has as its system SiHa. The data set is described as follows: Cytotoxicity against human SiHa cells under hypoxic conditions after 4 hrs. The format is functional, cell-based.
For data set [4], the system named is HT-29. Briefly: Ratio of IC50 for HT29 cells under oxic conditions to hypoxic conditions after 4 hrs. In kind it is functional, Homo sapiens.
Data set [5] has as its system HT-29. Briefly: Antitumor activity against human HT29 cells implanted in CD1 mouse assessed as clonogenic survival at 750 umol/kg, ip after 18 hrs relative to control. The format is functional. In a few lines:
(§1)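 HT29 xenografts in CD-1 homozygous nude mice; single i.p. dose of drug alone, formulated as the HCl salt in 0.9% saline, 5% DMSO/saline or lactate buffer (pH 4.0). Tumors excised 18 h later, dissociated to single-cell suspensions and plated. Clonogens/g of tumor counted; surviving fraction = treated/control clonogens/g.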

Data set [6] has as its system HT-29. The data set is described as follows: Antitumor activity against human HT29 cells implanted in CD1 mouse at 750 umol/kg, ip administered 5 mins after irradiation by excision assay relative to radiation alone. In kind it is functional. An outline of the steps: (§2)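 Hypoxic-cell excision assay in HT29 xenografts in CD-1 homozygous nude mice. Mice received 20 Gy γ radiation to sterilize oxic tumor cells, then a single i.p. drug dose (HCl salt in saline, 5% DMSO/saline or pH 4.0 lactate buffer) 5 min later. Tumors excised at 18 h and plated for clonogens/g. Log cell kill = log(clonogens/g, radiation only) − log(clonogens/g, radiation plus drug).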

The subject of another data set is Mus musculus. The data set is described as follows: Toxicity in ip dosed CD1 mouse. In kind it is organism-based. As to conditions: in vivo. In a few lines:
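MTD in CD-1 homozygous nude mice after single i.p. doses (HCl salts in saline, 5% DMSO/saline or lactate buffer pH 4.0), escalated in 1.33-fold increments. MTD taken as the highest dose causing no death, no body weight loss >15% and no other severe morbidity in any of 6 mice.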

Data set [7] in a line: AUC in CD1 mouse at 750 umol/kg, ip. The format is ADME, organism-based. As to conditions: plasma. In a few lines:
(§3)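 Single i.p. dose to CD-1 homozygous nude mice, drug as HCl salt in 0.9% saline, 5% DMSO/saline or lactate buffer (pH 4.0). Plasma total drug measured by HPLC at 75 or 100% of MTD (MTD from 1.33-fold dose steps, 6 mice). Noncompartmental analysis gave AUC, Cmax and t1/2.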

Data set [8] concerns HT-29. Briefly: Cytotoxicity against human HT29 cells under hypoxic conditions after 4 hrs. The format is functional, cell-based. As to conditions: HT-29, 4 h.
The nature of data set [9]: Solubility in culture medium in presence of 5% fetal calf serum. In kind it is physicochemical. As to conditions: culture medium with 5% fetal calf serum.
The nature of data set [10]: Half life in CD1 mouse at 750 umol/kg, ip. In kind it is ADME, organism-based. As to conditions: in vivo. An outline of the steps: as §3
Data set [11] can be described thus: Cmax in CD1 mouse at 750 umol/kg, ip. In kind it is ADME, organism-based. Also on record: dose 750 umol/kg, route intraperitoneal. As to conditions: in vivo. An outline of the steps:
as §3

A short description of data set [12]: Protein binding in mouse plasma by equilibrium dialysis. In kind it is ADME, cell-free. As to conditions: read-out: PPB (converted). (In equilibrium dialysis free small molecules cross a membrane that holds back macromolecules.)
Data set [13] is described as follows: Half life in CD1 mouse at 562 umol/kg, ip. The format is ADME, organism-based. As to conditions: in vivo. In a few lines:
as §3

Data set [14] is described as follows: Cmax in CD1 mouse at 562 umol/kg, ip. The format is ADME, organism-based. Also on record: dose 562 umol/kg, route intraperitoneal. As to conditions: in vivo. An outline of the steps: as §3
Data set [15] deals with HT-29. The data set is described as follows: Antitumor activity against human HT29 cells implanted in CD1 mouse assessed as clonogenic survival at 562 umol/kg, ip after 18 hrs relative to control. The format is functional. An outline of the steps:
as §1

The test system of data set [16] is HT-29. Briefly: Diffusion coefficient, D in HT29 multicellular layers. As to conditions: human. The format is ADME, cell-based. An outline of the steps: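 HT29 multicellular layers were grown 3 days on collagen-coated Teflon membranes, equilibrated 60 min under 95% O2/5% CO2 at 37 °C, then placed in a diffusion chamber. Donor and receiver were sampled up to 5 h and assayed by HPLC. D came from fitting both profiles to a Fickian model with membrane and MCL in series, corrected by support-only Ds.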

Data set [17] has as its system HT-29. Briefly: Antitumor activity against human HT29 cells implanted in CD1 mouse at 562 umol/kg, ip administered 5 mins after irradiation by excision assay relative to radiation alone. In kind it is functional. In a few lines: as §2
Data set [18] deals with HT-29. Briefly: Antitumor activity against human HT29 cells implanted in CD1 mouse assessed as clonogenic survival at 316 umol/kg, ip after 18 hrs relative to control. The format is functional. In a few lines: as §1
The nature of data set [19]: Cmax in CD1 mouse at 316 umol/kg, ip. In kind it is ADME, organism-based. Also on record: dose 316 umol/kg, route intraperitoneal. As to conditions: in vivo. An outline of the steps:
as §3

The test system of data set [20] is HT-29. The data set is described as follows: Antitumor activity against human HT29 cells implanted in CD1 mouse at 316 umol/kg, ip administered 5 mins after irradiation by excision assay relative to radiation alone. In kind it is functional. An outline of the steps:
as §2

Data set [21] is described as follows: Half life in CD1 mouse at 316 umol/kg, ip. In kind it is ADME, organism-based. As to conditions: in vivo. An outline of the steps:
as §3

Data set [22] is described as follows: AUC in CD1 mouse at 133 umol/kg, ip. In kind it is ADME, organism-based. As to conditions: plasma. An outline of the steps: as §3
Data set [23] can be described thus: Cmax in CD1 mouse at 133 umol/kg, ip. The format is ADME, organism-based. Also on record: dose 133 umol/kg, route intraperitoneal. As to conditions: in vivo. In a few lines: as §3
The test system of data set [24] is HT-29. Briefly: Antitumor activity against human HT29 cells implanted in CD1 mouse assessed as clonogenic survival at 133 umol/kg, ip after 18 hrs relative to control. In kind it is functional. An outline of the steps: as §1
Data set [25] has as its system HT-29. Briefly: Antitumor activity against human HT29 cells implanted in CD1 mouse at 133 umol/kg, ip administered 5 mins after irradiation by excision assay relative to radiation alone. In kind it is functional. In a few lines: as §2

pIC50: −log10 of the molar value.

Consider `CCOc1ccc2c(c1)[n+]([O-])c(NCCN(C)C)n[n+]2[O-]`, for which the “Ratio IC50” value in the data set with SiHa [1] was 245; in the data set on HT-29 [4] it was 121. For the same compound, the Activity in the data set on HT-29 [2] was 50.1 µM·h. Also, the pIC50 with SiHa [3] is 6.10; in the data set with HT-29 [8] it was 5.59. For the same compound, the LCK with HT-29 [5] stood at 0.09; with HT-29 [6], 0.83. For the same compound, the MTD in the data set on Mus musculus came to 1000 µmol/kg. The same compound gave an AUC in data set [7] of 82.3 µM·h. Moreover, the solubility in [9] is greater than 50 mM. For the same compound, the half-life in data set [10] stood at 31.6 min. The same compound came in with a Cmax in data set [11] of 85.7 µM.

As for `Cc1ccc2c(c1)[n+]([O-])c(NCCN(C)C)n[n+]2[O-]`, the “Ratio IC50” value in the data set with SiHa [1] amounted to 200; in the data set on HT-29 [4], 159. Besides, the Activity with HT-29 [2] was found to be 6.3 µM·h. The pIC50 with SiHa [3] is 5.96; in the data set with HT-29 [8], 5.72. Moreover, the fraction unbound in data set [12] is 0.04. Also, the MTD in the data set with Mus musculus was found to be 562 µmol/kg. Moreover, the half-life in data set [13] stood at 22.5 min. The same compound registered a peak concentration (Cmax) in data set [14] of 104 µM. For the same compound, the solubility in data set [9] is greater than 51 mM. Moreover, the LCK worked out at 0.07 in the data set on HT-29 [15] and 1 with HT-29 [17]. The same compound displayed a D with HT-29 [16] of 3.99e-07 cm²/s.

As for `CCc1ccc2c(c1)[n+]([O-])c(NCCCN1CCOCC1)n[n+]2[O-]`, the “Ratio IC50” value was 66 with SiHa [1] and greater than 36 with HT-29 [4]. Also, the Activity in the data set on HT-29 [2] came to 56.5 µM·h. For the same compound, the pIC50 with SiHa [3] was 5.25; in the data set on HT-29 [8] it was 4.98. Further, the figures for the LCK with HT-29 [5] and in the data set with HT-29 [6] were 0.13 and 0.82, respectively. For the same compound, the MTD in the data set on Mus musculus was 1000 µmol/kg. In data set [7], this compound had an AUC of 94.8 µM·h. The solubility in data set [9] amounted to 55 mM. Besides, the half-life in data set [10] turned out to be 24.9 min. In addition, the highest concentration (Cmax) in data set [11] was determined as 139 µM.

Take `CCCN(CCC)CCNc1n[n+]([O-])c2ccccc2[n+]1[O-]`: the figures for the “Ratio IC50” value in the data set on SiHa [1] and with HT-29 [4] were 68 and 82, respectively. In addition, the Activity in the data set on HT-29 [2] was found to be 3.9 µM·h. Besides, the pIC50 is 5.70 in the data set with SiHa [3] and 5.77 with HT-29 [8]. Besides, the LCK came out at 0.01 in the data set with HT-29 [18] and 0.25 in the data set with HT-29 [20]. The fraction unbound in data set [12] is 0.023. This compound had a Cmax in data set [19] of 17 µM. Also, the MTD in the data set on Mus musculus amounted to 316 µmol/kg. Moreover, in data set [9], the solubility is greater than 25 mM. This compound had a D in the data set on HT-29 [16] of 1.71e-06 cm²/s. Besides, the half-life in data set [21] amounted to 11.8 min.

Consider `Nc1n[n+]([O-])c2ccccc2[n+]1[O-]` [TIRAPAZAMINE], for which the Activity in the data set on HT-29 [2] amounted to 24.3 µM·h. Moreover, the pIC50 in the data set on SiHa [3] was 5.60; with HT-29 [8] it was 5.29. Further, the AUC in [22] was 49.2 µM·h. In the data set on Mus musculus, this compound returned an MTD of 178 µmol/kg. The peak level in [23] (Cmax) was 61.7 µM. For the same compound, in [9], the solubility stood at 8.9 mM. In the data set on HT-29 [16], this compound yielded a D of 4.04e-07 cm²/s. Further, the LCK was 0.15 in the data set with HT-29 [24] and 0.59 with HT-29 [25].
